PKD1 inh: inhibitors of human PKD1 kinase | Q15139 | PKD1 kinase fluorescence polarization assay | inhibition, % (no concentration beside the values) | hit rate 0.056% among 200,000 | AID 797; in the data active = inhibition above about 50%
Rad51 HR inh: blocks human Rad51 in homologous recombination; Q06609; hRad51 DNA strand exchange, fluorescence dequenching; inhibition, % at 10 µM; hit rate 0.085% among 200,000; AID 1385;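 active = inhibition above 40% at the single screening dose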;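 note: 0% = DMSO control wells and 100% = blanks with heterologous ssDNA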
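Material: Human Rad51 nucleoprotein filaments preassembled on unlabelled ssDNA | Also added: Labelled 47-mer dsDNA for strand exchange | Dosing: Single dose, 10 µM final compound | Schedule: 30-min compound preincubation and 15-min exchange, both room temperature | Technique: Fluorescence dequenching at 485/520 nm | Measure: Percent inhibition relative to plate controls and blanks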
KCC2 mod: KCC2 (human) Cl- transport modulation; Q9H2X9; KCC2 cells, thallium flux FluoZin-2 fluorescence; B-score of Tl+ flux slope (higher = more flux/activation; lower = inhibition) at 10 µM; hit rate 2.2% among 190,000; AID 1456;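 active = thallium flux slope and its plate-corrected score both differing from the plate sample mean at a set confidence after two filtering rounds, in either direction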;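 note: slope of fluorescence scaled to starting intensity during 10 to 20 s after thallium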
Target sequence (Q9H2X9 whole entry, looked up): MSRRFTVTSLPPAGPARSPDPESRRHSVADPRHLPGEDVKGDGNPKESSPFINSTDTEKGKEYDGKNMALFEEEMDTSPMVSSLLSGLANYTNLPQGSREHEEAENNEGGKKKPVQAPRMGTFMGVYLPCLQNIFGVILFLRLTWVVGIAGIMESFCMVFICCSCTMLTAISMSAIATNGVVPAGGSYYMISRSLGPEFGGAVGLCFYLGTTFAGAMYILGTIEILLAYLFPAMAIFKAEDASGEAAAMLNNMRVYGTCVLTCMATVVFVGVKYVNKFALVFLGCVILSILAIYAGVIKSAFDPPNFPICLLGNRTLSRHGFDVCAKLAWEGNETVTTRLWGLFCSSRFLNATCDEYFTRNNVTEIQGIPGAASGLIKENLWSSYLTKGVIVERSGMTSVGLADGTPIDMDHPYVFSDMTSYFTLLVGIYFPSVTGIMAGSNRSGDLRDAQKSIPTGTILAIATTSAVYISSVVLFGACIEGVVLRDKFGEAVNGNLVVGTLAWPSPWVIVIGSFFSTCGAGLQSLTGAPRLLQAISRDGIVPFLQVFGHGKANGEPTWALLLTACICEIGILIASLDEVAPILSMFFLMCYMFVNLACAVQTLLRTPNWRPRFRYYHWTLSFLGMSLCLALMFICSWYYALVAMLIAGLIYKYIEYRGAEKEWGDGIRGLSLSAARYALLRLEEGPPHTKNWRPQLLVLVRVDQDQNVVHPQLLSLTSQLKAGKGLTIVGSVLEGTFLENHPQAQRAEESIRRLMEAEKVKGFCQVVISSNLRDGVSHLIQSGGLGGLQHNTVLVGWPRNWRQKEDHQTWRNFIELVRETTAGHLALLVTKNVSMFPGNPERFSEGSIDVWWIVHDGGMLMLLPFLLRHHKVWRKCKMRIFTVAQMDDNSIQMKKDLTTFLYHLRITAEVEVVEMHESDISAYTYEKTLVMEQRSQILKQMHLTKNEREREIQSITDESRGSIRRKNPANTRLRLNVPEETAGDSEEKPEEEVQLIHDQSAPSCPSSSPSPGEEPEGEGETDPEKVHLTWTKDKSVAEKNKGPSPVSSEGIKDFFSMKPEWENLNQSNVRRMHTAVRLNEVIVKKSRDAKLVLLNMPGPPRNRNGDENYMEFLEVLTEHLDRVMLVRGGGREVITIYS
ROMK mod: modulators of human ROMK potassium channel; hit rate 2% among 130,000; AID 1918; Tet-inducible ROMK, thallium flux fluorescence; actives lie on both sides; B-score at 10 µM;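 active = signal ratio slope over the read window, or its plate-corrected B-score, at least 3 SD from the plate mean, either direction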;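 note: B-score of the F/F0 ratio slope over 7 to 12 s after thallium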
KCC2 sec1: KCC2 (human) modulation, secondary assay. HEK293-KCC2, thallium flux, FluoZin2 fluorescence; hits give high values. hit rate 15% among 3,700. shares compounds with KCC2 mod. normalised thallium flux (F/F0 slope) at 10 µM;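 active = thallium flux slope above the same plate's solvent-only control mean plus 3 SD; inconclusive = the two replicate wells disagree; inactive = no significant difference from solvent-only control wells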
KCC2 bumet counter: thallium flux despite bumetanide block in KCC2 cells, secondary assay 3 | shares compounds with KCC2 mod | HEK293-KCC2 + bumetanide/ouabain, thallium flux FluoZin2; hits give high values | normalized thallium flux at 10 µM | hit rate 49% among 3,700;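 active = thallium entry rate above the same plate's blocked-transporter control wells by more than 3 SD; inconclusive = the two repeat wells disagree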;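 note: raw slope of fluorescence over initial fluorescence between 10 and 20 s after thallium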
KCC2 secondary2: confirmation of human KCC2 transport modulators | shares compounds with KCC2 mod | HEK293-KCC2, thallium flux FluoZin2 fluorescence; actives lie on both sides; F/F0 rise rate, 10–20 s post-thallium | normalized thallium flux at 10 µM | hit rate 23% among 3,700;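 active = thallium flux slope more than 3 SD above or below the plate's solvent-only control mean, mostly below; inconclusive = the two repeat wells disagreed; inactive = no significant shift from solvent-only controls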;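 note: raw slope with 0.1% DMSO as baseline and bumetanide as block control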
HEK counter1: parental HEK flux effect, counter-screen; shares compounds with KCC2 mod; hit rate 46% among 3,700; thallium flux rate (normalised fluorescence) at 10 µM; HEK293 parental cells, thallium flux FluoZin2, ouabain; baseline-ratio fluorescence slope, 10–20 s after thallium;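 active = thallium flux rate significantly above the same plate's solvent-only control wells, beyond their mean plus 3 SD; inconclusive = the two replicate wells gave conflicting results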
KCC2 ouabain: KCC2 (human) modulation, ouabain retest. shares compounds with KCC2 mod. raw Tl+ flux slope (below DMSO = inhibition, above = activation) at 10 µM. HEK293-KCC2, thallium flux FluoZin2 fluorescence; bidirectional: low = inhibitor, high = activator. AID 1717. hit rate 48% among 3,700;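 active = thallium flux slope beyond 3 SD from same-plate DMSO control mean in most replicates, usually higher, sometimes lower; inconclusive = repeat tests gave conflicting results; inactive = no significant difference from controls in most replicates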;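 note: slope of initial-normalized fluorescence between seconds 10 and 20 after thallium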
HEK293 Tl flux2: parental HEK flux effect, counter-screen 2. hit rate 33% among 3,700. HEK293 parental, thallium flux FluoZin-2 fluorescence slope. thallium flux slope at 10 µM. shares compounds with KCC2 mod;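 active = thallium flux slope above the same plate's solvent-control mean plus 3 SD in both duplicate wells; inconclusive = duplicate wells that disagreed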;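 note: run without ouabain in cells lacking the KCC2 cotransporter; slope of fluorescence scaled to its starting value between 10 and 20 s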
Active calls of the source: *. Only some compounds are listed: those with a hit (about 3% of all), similar ones and a draw of the others.

O=C(O)CSc1nc(-c2cccs2)cc(C(F)(F)F)n1 was read as PKD1 inh 9, Rad51 HR inh -9, KCC2 mod -0.02 and ROMK mod 0.77.
For CC(=O)Nc1ccc(S(=O)(=O)Nc2cccc(-c3nc4ccccc4o3)c2)cc1 the results were PKD1 inh 0, Rad51 HR inh 1, ROMK mod -0.99, KCC2 sec1 0.0087, KCC2 bumet counter inconclusive, KCC2 secondary2 0.033, HEK counter1 0.004, KCC2 ouabain 0.019 and HEK293 Tl flux2 0.012.
Screening Cc1c(NS(=O)(=O)c2cccs2)cccc1-c1nc2cccnc2s1 returned KCC2 mod -0.46.
For COc1ccc(-c2nnc(NC(=O)C3=COCCO3)o2)cc1 the results were PKD1 inh -5, Rad51 HR inh 6, KCC2 mod 1.8 and ROMK mod 0.066.
For Cc1cccc(NC(=S)N/N=C/C(C)c2ccccc2)c1C (stereo not given) the results were PKD1 inh -2, Rad51 HR inh 26 and KCC2 mod 5.5.
For COc1ccc(/C=C/C(=O)NC(=S)Nc2ccc(C(=O)O)cc2)cc1 the results were PKD1 inh -4, Rad51 HR inh -16, KCC2 mod -0.81 and ROMK mod 0.68.
For CC(=O)N/C(=C/c1ccc2c(c1)OCO2)C(=O)NCc1ccccc1 the results were PKD1 inh -2, Rad51 HR inh -13 and ROMK mod 0.29.
`O=C(NC(=S)N(Cc1ccccc1)c1ccccn1)C1CC1` gave PKD1 inh -1, Rad51 HR inh 3 and KCC2 mod 0.31.
Screening O=C(Cn1nnc2ccccc21)NNC(=O)c1ccccc1 returned Rad51 HR inh 23 and KCC2 mod 0.32.
For O=C(Oc1cc(=O)n2ccccc2n1)c1ccccc1 the results were PKD1 inh -8, Rad51 HR inh 4, KCC2 mod -4.3*, ROMK mod -2.1, KCC2 sec1 0.012*, KCC2 bumet counter 0.0074, KCC2 secondary2 0.028, HEK counter1 0.0056*, KCC2 ouabain 0.021 and HEK293 Tl flux2 0.0095.
Screening COC(=O)C(C(=O)Nc1ccccc1C)C1CCCCCC1 (stereo not given) returned PKD1 inh -7, KCC2 mod 0.087 and ROMK mod 0.87.
O=C(Cn1cnc2c(nnn2Cc2ccccc2)c1=O)c1ccccc1 was read as PKD1 inh -2, KCC2 mod -4.7*, KCC2 sec1 0.0059, KCC2 bumet counter 0.0048, KCC2 secondary2 0.024*, HEK counter1 inconclusive, KCC2 ouabain 0.014* and HEK293 Tl flux2 0.011.
CN(C)CCN(C(=O)c1ccccc1Cl)c1nc2c(Cl)cccc2s1 was read as PKD1 inh -7, Rad51 HR inh -8, KCC2 mod 0.24 and ROMK mod -0.63.
Screening Cn1c(=O)n(C)c2cc(/C=N/N=C3/NC(=O)C(CC(=O)O)S3)ccc21 (stereo not given) returned PKD1 inh -2, Rad51 HR inh -9, KCC2 mod 0.48 and ROMK mod 0.1.
`COc1ccc(C(=S)N2CCN(c3ccccc3C)CC2)cc1` gave Rad51 HR inh 19, KCC2 mod inactive and ROMK mod -1.4.
`CC(C)N1C(=O)C2C(C(=O)NCc3ccccc3)C3C=CC2(O3)C1C(=O)NC(C)(C)C` (stereo not given) gave PKD1 inh 6, Rad51 HR inh -6, KCC2 mod 2.8*, KCC2 sec1 0.0094, KCC2 bumet counter 0.0062, KCC2 secondary2 0.03, HEK counter1 0.0077, KCC2 ouabain 0.026 and HEK293 Tl flux2 0.01.
`O=c1/c(=C\c2cccnc2)sc2nc3ccccc3n12` gave PKD1 inh -5 and Rad51 HR inh 2.
Screening O=c1cc2c(nn1Cc1ccccc1)-c1ccccc1CC2 returned PKD1 inh -1, Rad51 HR inh -20, KCC2 mod -0.94 and ROMK mod 0.16.
`CC12CCC(C/C1=N/O)C2(C)CBr` (stereo not given) gave Rad51 HR inh 22, KCC2 mod 0.45 and ROMK mod 0.35.
For CCN(c1ccccc1)S(=O)(=O)c1ccc(Cl)c(NC(=O)CSc2n[nH]c(N)n2)c1 the results were PKD1 inh -10, Rad51 HR inh 2 and KCC2 mod 0.1.
CCCOc1ccc(CN(CCC#N)C(=S)NC(=O)c2ccccc2)cc1 was read as PKD1 inh -4, Rad51 HR inh 6, KCC2 mod 80*, ROMK mod 2.5, KCC2 sec1 0.055*, KCC2 bumet counter 0.11*, KCC2 secondary2 0.074*, HEK counter1 0.1*, KCC2 ouabain 0.11* and HEK293 Tl flux2 0.055*.
For COc1cc(OC)cc(C(C(=O)NCc2ccccc2)N(Cc2ccco2)C(=O)c2ccno2)c1 (stereo not given) the results were PKD1 inh -1, Rad51 HR inh 0, KCC2 mod -2.8*, KCC2 sec1 0.0067, KCC2 bumet counter 0.0039, KCC2 secondary2 0.032, HEK counter1 0.0069, KCC2 ouabain 0.019 and HEK293 Tl flux2 0.011.
For CCN(CCCNC(=O)COc1cc(=O)n(CC)c2ccccc12)c1ccccc1 the results were PKD1 inh -13, KCC2 mod 4.6*, ROMK mod 2, KCC2 sec1 0.0058, KCC2 bumet counter 0.0043, KCC2 secondary2 inconclusive, HEK counter1 0.0063*, KCC2 ouabain 0.017 and HEK293 Tl flux2 0.01.
`CCOc1ccc(S(=O)(=O)NCCC(=O)OCC(=O)N2CC(=O)Nc3ccccc32)cc1` gave PKD1 inh -3, Rad51 HR inh 0, KCC2 mod -0.061 and ROMK mod 0.82.
S=c1nccc(-c2ccc(Cl)cc2)[nH]1 was read as Rad51 HR inh 12, KCC2 mod 19*, KCC2 sec1 0.01*, KCC2 bumet counter 0.019*, KCC2 secondary2 0.041*, HEK counter1 0.024*, KCC2 ouabain 0.032* and HEK293 Tl flux2 0.027*.

Assay outcomes as filed in PubChem.
